Experimental data published in ChEMBL document CHEMBL1649522, “Effect of rifampin, a potent inducer of drug-metabolizing enzymes, on the pharmacokinetics of raltegravir” (Antimicrob Agents Chemother, 2009).

What was measured:
Type in all cases: ADME, organism-based
[1] = AUC (0 to infinity) in healthy human at […], po administered as single dose; parameters: time infinity, route oral; conditions: plasma
Method in brief: (§1)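 Healthy male and female subjects (n=9), fasted 8 h before and 4 h after a single oral 400 mg raltegravir dose. Plasma sampled 0–48 h postdose and measured by liquid-liquid extraction then reverse-phase HPLC-MS/MS (LLOQ 2 ng/ml). AUC0-∞ from a biexponential fit plus linear/log trapezoidal rule. Cmax and Tmax read from the data. C12 taken at the nominal 12 h sample.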

[2] = Terminal half life in healthy human at […], po administered as single dose in presence of […], po rifampin; conditions: in vivo, read-out: beta t1/2 (converted)
Method in brief: (§2)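 Study 1: open-label two-period fixed-sequence design in healthy adults (nine completed). A single 400 mg oral dose was given fasted (8 h before, 4 h after), then after at least 4 days washout, 600 mg rifampin orally once daily for 15 days, with 400 mg raltegravir given on day 14. Plasma sampled 0–48 h; LC-MS/MS (LLOQ 2 ng/ml). Biexponential fit weighted 1/(predicted concentration)²; t1/2 = ln(2)/α or β.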

[3] = Cmin in healthy human at […], po BID for 14 days after 12 hrs in presence of […], po rifampin; conditions: in vivo, read-out: Cmin
Method in brief: (§3)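 Same subjects given raltegravir 800 mg orally every 12 h plus rifampin 600 mg orally once daily for 14 days. A light meal was taken 2 h before the day 14 morning dose. Plasma sampled 0–12 h postdose and assayed by HPLC-MS/MS. AUC0-12 by linear-up/log-down trapezoidal rule. Cmax, Tmax and C12 read directly.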

[4] = Cmax in healthy human at […], po administered as single dose in presence of […], po rifampin; parameters: route oral; conditions: in vivo
Method in brief: (§4)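 Same subjects after a washout of at least 4 days, given rifampin 600 mg orally once daily for 15 days. On day 14, a single fasted oral 400 mg raltegravir dose was given with rifampin. Plasma sampled 0–48 h postdose and assayed by HPLC-MS/MS. AUC0-∞ by biexponential fit plus trapezoidal rule. Cmax, Tmax and nominal 12 h C12 read directly.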

[5] = Tmax in healthy human at […], po administered as single dose in presence of […], po rifampin; conditions: in vivo; method in brief: as §4
[6] = Tmax in healthy human at […], po BID for 14 days in presence of […], po rifampin; conditions: in vivo; method in brief: as §3
[7] = Primary phase half life in healthy human at […], po administered as single dose in presence of […], po rifampin; conditions: in vivo; method in brief: as §2
[8] = Terminal half life in healthy human at […], po administered as single dose; parameters: route oral; conditions: in vivo, read-out: beta t1/2 (converted); method in brief: as §2
[9] = Cmin in healthy human at […], po administered as single dose after 12 hrs; parameters: route oral; conditions: in vivo, read-out: Cmin; method in brief: as §1
[10] = AUC(0 to 12 hrs) in healthy human at […], po BID for 14 days in presence of […], po rifampin; parameters: time < 12 hr, route oral; conditions: plasma; method in brief: as §3
[11] = Cmax in healthy human at […], po BID for 14 days in presence of […], po rifampin; parameters: route oral; conditions: in vivo; method in brief: as §3
[12] = AUC (0 to infinity) in healthy human at […], po administered as single dose in presence of […], po rifampin; parameters: route oral, time infinity; conditions: plasma; method in brief: as §4
[13] = AUC(0 to 12 hrs) in healthy human at […], po BID for 4 days; parameters: time < 12 hr, route oral; conditions: plasma
Method in brief: (§5)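 Healthy male and female subjects given raltegravir 400 mg orally every 12 h for 4 days. A light meal was taken 2 h before the day 4 morning dose. Plasma sampled 0–12 h after that dose and assayed by HPLC-MS/MS (LLOQ 2 ng/ml). AUC0-12 by linear-up/log-down trapezoidal rule. Cmax, Tmax and nominal 12 h C12 read from the data.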

[14] = Primary phase half life in healthy human at […], po administered as single dose; parameters: route oral; conditions: in vivo; method in brief: as §2
[15] = Cmin in healthy human at […], po BID for 4 days after 12 hrs; parameters: route oral; conditions: in vivo, read-out: Cmin; method in brief: as §5
[16] = Cmin in healthy human at […], po administered as single dose after 12 hrs in presence of […], po rifampin; conditions: in vivo, read-out: Cmin; method in brief: as §4
[17] = Cmax in healthy human at […], po administered as single dose; parameters: route oral; conditions: in vivo; method in brief: as §1

- AUC(0-inf) [1]: 27.6 µM·h
- half-life [2]: 576 min
- concentration at 12 h [3]: 43.5 nM
- Cmax [4]: 5.34 µM
- Tmax [5]: 3 h
- Tmax [6]: 1.75 h
- half-life [7]: 55.8 min
- half-life [8]: 510 min
- concentration at 12 h [9]: 92.1 nM
- AUC at 12 h [10]: 5.85 µM·h
- Cmax [11]: 1950 nM
- AUC(0-inf) [12]: 16.5 µM·h
- AUC at 12 h [13]: 4.61 µM·h
- half-life [14]: 64.2 min
- concentration at 12 h [15]: 92.5 nM
- concentration at 12 h [16]: 36.3 nM
- Cmax [17]: 8.61 µM
SMILES: Cc1nnc(C(=O)NC(C)(C)c2nc(C(=O)NCc3ccc(F)cc3)c(O)c(=O)n2C)o1 [RALTEGRAVIR]
